Experimental data reported in ChEMBL document CHEMBL1134408, “Antitumor agents. 207. Design, synthesis, and biological testing of 4beta-anilino-2-fluoro-4'-demethylpodophyllotoxin analogues as cytotoxic and antiviral agents” (2001).
In brackets after ≈: the same amount, converted by molar mass.

Key:
[1] = test system: Human betaherpesvirus 5; assay: Inhibitory activity against human cytomegalovirus (HCMV); type: functional; settings: for IC50: read-out: ID50 (the source's name)
Method in brief: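 Confluent HEL fibroblasts infected with Towne strain CMV at 1–2 PFU/cell, with or without a drug dilution series. Antiviral effect read either as extracellular virus yield (day-6 supernatant titred by plaque assay on HEL, counted at 2 weeks) or as viral DNA by 32P-CMV-probe dot hybridization with scintillation counting of dots.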

[2] = Selectivity index (ED50/ID50) value of the compound; type: functional
Method in brief: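 Ratio of ED50 for growing HEL cells (15-day trypan blue count) to ID50 against Towne strain CMV in HEL fibroblasts.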

[3] = test system: CAKI-1; assay: % inhibition against CAKI-1 cells(renal carcinoma) at 4 ug/mL.; type: functional; settings: Homo sapiens
[4] = test system: CAKI-1; assay: % inhibition against CAKI-1 cells(renal carcinoma) at 0.04 ug/mL.; type: functional; settings: Homo sapiens
[5] = test system: A549; assay: GI values against A549 cells (lung cancer); type: functional; settings: Homo sapiens
[6] = test system: MCF7; assay: % inhibition against MCF-7 cells (breast cancer) at 0.4 ug/mL; type: functional; settings: Homo sapiens
[7] = test system: CAKI-1; assay: % inhibition against CAKI-1 cells(renal carcinoma) at 0.4 ug/mL.; type: functional; settings: Homo sapiens
[8] = test system: CAKI-1; assay: GI values against CAKI-1 cells(renal carcinoma); type: functional; settings: Homo sapiens
[9] = test system: A549; assay: % inhibition against A549 cells (lung cancer) at 0.4 ug/mL; type: functional; settings: Homo sapiens
[10] = test system: A549; assay: % inhibition against A549 cells (lung cancer) at 4 ug/mL; type: functional; settings: Homo sapiens
[11] = test system: MCF7; assay: % inhibition against MCF-7 cells (breast cancer) at 0.04 ug/mL; type: functional; settings: Homo sapiens
[12] = GI values against KB cells (nasopharyngeal carcinoma); type: functional; settings: Homo sapiens
[13] = test system: HEL; assay: Inhibitory activity against HEL cells; type: functional; settings: Homo sapiens, read-out: ED50 (the source's name)
Method in brief: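 Human embryonic lung fibroblasts in MEM/10% FBS, 6% CO2, seeded at 50 000 cells/mL with a drug dilution series. Exposure 15 days; viability and cell counts by trypan blue. ED50 (50% growth reduction versus untreated cells) interpolated from dose–response data.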

[14] = % inhibition against KB cells (nasopharyngeal carcinoma) at 4 ug/mL; type: functional; settings: Homo sapiens
[15] = % inhibition against KB cells (nasopharyngeal carcinoma) at 0.4 ug/mL; type: functional; settings: Homo sapiens
[16] = test system: MCF7; assay: % inhibition against MCF-7 cells (breast cancer) at 4 ug/mL; type: functional; settings: Homo sapiens
[17] = % inhibition against KB cells (nasopharyngeal carcinoma) at 0.04 ug/mL; type: functional; settings: Homo sapiens
[18] = test system: A549; assay: % inhibition against A549 cells (lung cancer) at 0.04 ug/mL; type: functional; settings: Homo sapiens
[19] = test system: Vero; assay: Minimum inhibitory concentration for cell growth inhibition (Herpesvirus activity); type: functional; settings: Chlorocebus sabaeus
Method in brief: (§1)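 Cells seeded at 50 000 cells/mL with a drug dilution series, exposed 2 days; cell number by sulforhodamine B staining. ED25 interpolated from dose–response as the concentration cutting absorbency by 25%. MIC = lowest dilution giving detectable growth inhibition. Triplicate wells; absorbency within 5%, ED25 within 30% across independent tests.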

[20] = test system: Vero; assay: Effective dose required to inhibit 25% of cell growth (Herpesvirus activity); type: functional, Chlorocebus sabaeus; method in brief: as §1
[21] = test system: Human alphaherpesvirus 1; assay: Minimum inhibitory concentration against herpesvirus simplex 1; type: functional
Method in brief: (§2)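 Plaque elimination in pre-formed confluent Vero monolayers, HSV-1 strain KOS or HSV-2 strain 186, ~100 PFU inoculum for 30 min. Overlay medium had 0.5% calf serum, 1% carboxymethylcellulose and drug dilutions. Crystal violet fix/stain at 2 days; macroscopic plaques scored. ED100 = dilution fully eliminating plaques without monolayer toxicity. MIC = lowest dilution reducing plaque size/number. Repeated at least twice.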

[22] = test system: Human alphaherpesvirus 2; assay: Effective dose required to inhibit 100% against herpesvirus simplex 2; type: functional; method in brief: as §2
[23] = test system: Human alphaherpesvirus 1; assay: Effective dose required to inhibit 100% against herpesvirus simplex 1; type: functional; method in brief: as §2
[24] = test system: Human alphaherpesvirus 2; assay: Minimum inhibitory concentration against herpesvirus simplex 2; type: functional; method in brief: as §2

| Structure (SMILES) | ID90 [1] | IC50 [1] | SI [2] | inhibition at 4 µg/mL [3] | inhibition at 0.04 µg/mL [4] | GI50 [5] | inhibition at 0.4 µg/mL [6] | inhibition at 0.4 µg/mL [7] | GI50 [8] | inhibition at 0.4 µg/mL [9] | inhibition at 4 µg/mL [10] | inhibition at 0.04 µg/mL [11] | GI50 [12] | EC50 [13] | inhibition at 4 µg/mL [14] | inhibition at 0.4 µg/mL [15] | inhibition at 4 µg/mL [16] | inhibition at 0.04 µg/mL [17] | inhibition at 0.04 µg/mL [18] | other results |
| --- | --- | --- | --- | --- | --- | --- | --- | --- | --- | --- | --- | --- | --- | --- | --- | --- | --- | --- | --- | --- |
| COc1cc([C@@H]2c3cc4c(cc3[C@@H](Nc3ccc(N)cc3)[C@H]3COC(=O)[C@]23F)OCO4)cc(OC)c1O | 5.02 µM | 2.54 µM | 3 | 38% | 0% | 3.98 µM | 5.8% | 2.5% | > 10 µM | 7.7% | 51% | 0% | 3.98 µM | 7.5 µM | 61.5% | 7.5% | 48.1% | 0% | 0% |  |
| COc1cc([C@@H]2c3cc4c(cc3[C@@H](O)[C@H]3COC(=O)[C@]23F)OCO4)cc(OC)c1O | >5 µM | > 5 µM | < 1.6 | 39% | 0% |  | 21.8% | 10.6% |  | 34.3% | 78.1% | 0% |  | 8.2 µM | 64% | 25.6% | 53.8% | 0% | 0% |  |
| COc1cc([C@@H]2c3cc4c(cc3[C@@H](Nc3ccc([N+](=O)[O-])cc3)[C@H]3COC(=O)[C@]23F)OCO4)cc(OC)c1O | 4.6 µM | 1.45 µM | 4.2 | 21.9% | 0.8% | 3.98 µM | 7.3% | 2.6% | > 10 µM | 6.5% | 51.8% | 0.9% | > 10 µM | 6.09 µM | 41.6% | 3.8% | 42.1% | 0% | 0% |  |
| COc1cc([C@@H]2c3cc4c(cc3[C@H](O[Si](C)(C)C(C)(C)C)[C@H]3COC(=O)[C@H]23)OCO4)cc(OC)c1OC |  |  |  |  |  |  |  |  |  |  |  |  |  |  |  |  |  |  |  | MIC [19]: 3 µM (≈ 1.59 µg/mL); ED25 [20]: 6 µM; MIC [21]: 1 µM (≈ 0.529 µg/mL); ED100 [22]: 1000 nM; ED100 [23]: 10 µM; MIC [24]: 0.1 µM (≈ 0.0529 µg/mL) |
| COc1cc([C@@H]2c3cc4c(cc3[C@@H](Nc3ccc(C#N)cc3)[C@H]3COC(=O)[C@H]23)OCO4)cc(OC)c1O |  | 0.62 µM |  |  |  |  |  |  |  |  |  |  |  |  |  |  |  |  |  |  |
| COc1cc([C@@H]2c3cc4c(cc3[C@@H](Nc3ccc([N+](=O)[O-])cc3)[C@H]3COC(=O)[C@H]23)OCO4)cc(OC)c1O |  | 0.35 µM |  |  |  | 0.158 µM |  |  | 0.158 µM |  |  |  | 0.501 µM |  |  |  |  |  |  |  |
| COc1cc([C@@H]2c3cc4c(cc3[C@@H](Nc3ccc5c(c3)OCCC5=O)[C@H]3COC(=O)[C@H]23)OCO4)cc(OC)c1O |  |  |  |  |  | 0.1 µM |  |  | 0.126 µM |  |  |  | 0.631 µM |  |  |  |  |  |  |  |
| COc1cc([C@@H]2c3cc4c(cc3[C@H](O)[C@H]3COC(=O)[C@]23F)OCO4)cc(OC)c1OC | >5 µM | > 5 µM |  | 40.5% | 18.1% | 3.98 µM | 48% | 39.7% | > 10 µM | 69.6% | 73.1% | 34.2% | 0.0316 µM |  | 87.4% | 72% | 51% | 53.3% | 59.4% | MIC [19]: 0.8 µM (≈ 0.346 µg/mL); ED25 [20]: 1 µM; MIC [21]: 1 µM (≈ 0.432 µg/mL); ED100 [22]: 1000 nM; ED100 [23]: 10 µM; MIC [24]: 0.1 µM (≈ 0.0432 µg/mL) |
